# TAAR1 antagonist: antagonists of human TAAR1 | Q96RJ0 | CHO RD-HGA16 TAAR1, Fluo-8 calcium fluorescence, antagonist | inhibition, % at 3 µM | actives 1.5% (n = 360,000) | AID 624466;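 active = inhibition above a per-plate cutoff, the mean inhibition of test compounds on that plate plus 3 SD, cut at about 49% in these data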;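 note: 0% = DMSO plus EC80 beta-PEA response and 100% = DMSO alone without agonist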
# Target sequence (Q96RJ0 whole entry, looked up): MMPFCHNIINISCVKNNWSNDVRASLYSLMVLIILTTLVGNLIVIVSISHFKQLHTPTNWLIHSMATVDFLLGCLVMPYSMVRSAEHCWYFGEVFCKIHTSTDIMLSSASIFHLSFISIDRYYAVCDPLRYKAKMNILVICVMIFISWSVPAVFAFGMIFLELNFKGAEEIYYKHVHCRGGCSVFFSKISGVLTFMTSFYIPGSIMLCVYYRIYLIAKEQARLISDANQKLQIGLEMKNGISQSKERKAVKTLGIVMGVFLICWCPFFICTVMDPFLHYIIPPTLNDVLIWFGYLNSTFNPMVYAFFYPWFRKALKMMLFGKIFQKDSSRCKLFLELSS
#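 Test system – hTAAR1-expressing CHO RD-HGA16 cells, Gα16-coupled · Also added – β-PEA at EC80 concentration, post-compound challenge · Compound – 3 µM, single point · Incubation – dye loading 75 min at 37 °C, then 30 min room temperature · Measured by – Fluo-8 intracellular calcium dye fluorescence, real-time kinetic reads · Benchmarks – vehicle and agonist controls · Replicates – singlicate, one well per test compound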
# DAGLB inh: diacylglycerol lipase beta (human) inhibition. Q8NCG7. HEK293T DAGLB membrane lysate, EnzChek fluorogenic substrate. inhibition, % at 5.17 µM. actives 0.059% (n = 340,000). AID 504411; in the data active = inhibition above about 34%;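 note: 0% = enzyme with vehicle and 100% = wells lacking enzyme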
# TAAR1 agonist: human TAAR1 agonism; activation, % at 3 µM; actives 0.99% (n = 360,000); AID 624467; CHO RD-HGA16 TAAR1, Fluo-8 calcium fluorescence; vehicle wells 0%, saturating PEA agonist 100%;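 active = activation above the mean activation of all test compounds in the run plus 3 SD, cut at about 38% in these data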
#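 Test system: RD-HGA16 (CHO) cells co-expressing Gα16 and hTAAR1; dosing: one-point dosing at 3 µM (nominal); timing: 17-24 h seeding, 75 min 37 °C dye, 30 min RT; signal: kinetic Fluo-8 calcium fluorescence; read-out basis: % activation relative to PEA EC100 response; controls: DMSO and PEA EC100; replicates: n 1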
# GPR7 antagonist: human neuropeptides B/W receptor 1 antagonism; P48145; GPR7-expressing cells, fluorescence antagonist assay; inhibition, % at 4.4 µM; actives 1.1% (n = 290,000); AID 1861; in the data active = inhibition above about 16%, passing the limit was not always enough;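 note: cells stimulated with the agonist NPW; 0% = agonist with vehicle and 100% = vehicle without agonist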
# Target sequence (P48145 whole entry, looked up): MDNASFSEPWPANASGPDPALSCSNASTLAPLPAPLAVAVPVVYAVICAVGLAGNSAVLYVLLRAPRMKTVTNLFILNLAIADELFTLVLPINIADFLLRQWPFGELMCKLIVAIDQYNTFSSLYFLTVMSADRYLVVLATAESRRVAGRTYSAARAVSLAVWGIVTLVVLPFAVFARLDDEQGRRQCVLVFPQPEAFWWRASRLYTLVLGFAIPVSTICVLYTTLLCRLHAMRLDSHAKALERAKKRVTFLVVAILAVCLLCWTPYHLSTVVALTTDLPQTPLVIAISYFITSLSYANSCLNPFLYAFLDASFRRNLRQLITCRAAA
# MPTP inh: blocks calcium-induced mitochondrial swelling | isolated mouse mitochondria, Ca2+ swelling absorbance, 30 min | inhibition, % at 10 µM | actives 1.4% (n = 360,000) | AID 602449;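 active = inhibition of 50% or more, scaled per plate between neutral and stimulator controls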;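 note: 0% = DMSO wells given calcium and 100% = 1 mM EGTA wells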
# nonsel antag count: nonselective antagonist in TAAR1 antagonist counter-screen; shares compounds with TAAR1 antagonist; counterscreen cell line, calcium fluorescence, antagonist mode; inhibition, % at 3 µM; actives 77% (n = 2,400); AID 651780; in the data active = inhibition above about 22%;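 note: CHO-Ga16 host cells stimulated with ATP at an EC80 level; 0% = agonist EC80 plus vehicle and 100% = vehicle without agonist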
# TAAR1 antag conf: human TAAR1 antagonism, confirmed | shares compounds with TAAR1 antagonist | TAAR1-expressing cells, fluorescence antagonist read-out | inhibition, % at 3 µM | actives 40% (n = 2,400) | AID 651785; in the data active = inhibition above about 49%;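 note: CHO-Ga16 host cells challenged with agonist PEA near its EC80; 0% = agonist at EC80 plus vehicle and 100% = vehicle with no agonist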
# Ga16 ag counter: nonselective Ga16 agonism, counter-screen; shares compounds with TAAR1 antagonist; Ga16-expressing cells, calcium fluorescence, agonist counterscreen; activation, % at 3 µM; actives 18% (n = 2,400); in the data active = activation above about 12%;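 note: 0% = vehicle wells and 100% = saturating stimulus response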
# TAAR1 ag count: TAAR1 agonism, antagonist counter-screen. shares compounds with TAAR1 antagonist. hTAAR1 cell line, fluorescence activation, agonist mode. activation, % at 3 µM. actives 2% (n = 2,400); in the data active = activation above about 37%;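 note: CHO cells stably expressing TAAR1 with calcium dye readout; 0% = DMSO vehicle and 100% = full agonist response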
# Numbers without * were called inactive; / = not tested or not shown. In the library only some 4% were active in any assay of this set; here they are far more common.
SMILES,TAAR1 antagonist,DAGLB inh,TAAR1 agonist,GPR7 antagonist,MPTP inh,nonsel antag count,TAAR1 antag conf,Ga16 ag counter,TAAR1 ag count
O=C(Cc1ccccc1)NCC(=O)N/N=C/c1cccnc1,-13,3,0,2,2,/,/,/,/
Cc1noc(NS(=O)(=O)c2ccc(NC(=O)c3cccc(S(=O)(=O)Nc4ccccc4F)c3)cc2)c1C,100*,3,-3,/,0,2,1,4,3
N/C(=N\OC(=O)COc1ccccc1Cl)c1ccccn1,17,0,1,-5,1,/,/,/,/
CC(C)(C)c1cc(NC(=O)c2ccc(OC3CCCC3)cc2)no1,51*,-8,0,-14,2,25*,31,4,3
Cc1ccc2nc(-c3cccc(-c4cccc(Cl)c4)c3)c(NCc3ccccc3)n2c1,73*,-5,10,/,6,32*,33,2,3
COc1ccccc1CCn1cnc(-c2ccccc2)c1CC(C)C,56*,/,7,/,/,41*,49*,12*,26
CN(C(=O)c1cccc(NC(=O)Cc2ccc([N+](=O)[O-])cc2)c1)C1CCCC1,10,2,8,/,0,/,/,/,/
COc1cccc(C(=O)Nc2ccc3c(c2)CCCN3C(=O)c2cccs2)c1OC,50*,-4,2,-13,0,24*,39,6,8
COc1ccc(C(=O)Oc2cccc(Nc3ncnc4ccccc34)c2)cc1OC,69*,-5,12,-9,1,43*,54*,12*,5
O=C(NC1CCCc2ccccc21)C1CCC(CNS(=O)(=O)c2cccc3nsnc23)CC1 (centres undefined),57*,-2,8,-10,-1,15,42,6,19
C[C@H]1CNC(=O)c2c(C(=O)N3CCN(c4ccccc4)CC3)ncn21,13,/,0,/,/,/,/,/,/
CCCc1cc(C(=O)Nc2cccc(Cl)c2)no1,13,-9,6,-4,0,/,/,/,/
CCOC(=O)C1CCCN(C(=O)c2ccc(SC(F)(F)F)cc2)CC1 (centres undefined),-11,/,0,/,0,/,/,/,/
Cc1ccc(CCNC(=O)C2CCCN(c3nc4ccccc4o3)C2)cc1 (centres undefined),50*,-1,12,-12,0,23*,31,4,1
COc1c(F)c(F)c(C(=O)Nc2ccc(-c3nc4ccccc4[nH]3)cc2)c(F)c1F,35,-2,7,-12,2,/,/,/,/
COc1ccc(NC(=O)C2(C)CCN2C(=O)c2ccccc2CCc2ccccc2)cc1OC (centres undefined),65*,/,5,/,7,18,43,6,16
O=Cc1cscc1[B-](F)(F)F,-3,/,0,/,/,/,/,/,/
CCC12CC1(C(=O)OC)C(=O)N1CCc3c([nH]c4ccccc34)C12 (centres undefined),/,/,/,/,-1,/,/,/,/
Cc1cc2c(c(=O)o1)[C@@]1(C(=O)N(C)c3cc(Br)ccc31)C1=C(CCCC1=O)O2,-7,/,2,/,/,/,/,/,/
COc1ccc(CCn2c(-c3ccccc3)nc3c(c(=O)c4ccccc4n3C)c2=O)cc1,-20,/,-1,1,/,/,/,/,/
O=C(COC(=O)Cc1c(Cl)cccc1Cl)Nc1ccccc1-c1ccccc1,62*,-18,5,0,1,22*,52*,8,13
O=C(COc1ncnc2cc([N+](=O)[O-])ccc12)NCCc1ccc(Cl)cc1,-6,4,1,7,0,/,/,/,/
COc1ccc(NC(=O)CNC(=O)c2nn(-c3ccc(OC)c(Cl)c3)c(=O)c3ccccc23)c(OC)c1,61*,1,10,-2,2,24*,49*,6,7
O=c1c2ccccc2nc(COc2ccccc2)n1/N=C/c1ccc(O)cc1O,79*,4,12,5,2,32*,61*,8,8
c1cc(-c2cc3nc(NC4CCCCC4)ccn3n2)ccc1OCCN1CCOCC1,61*,/,16,/,-1,24*,42,11,18
SMILES,TAAR1 antagonist,DAGLB inh,TAAR1 agonist,GPR7 antagonist,MPTP inh,nonsel antag count,TAAR1 antag conf,Ga16 ag counter,TAAR1 ag count
Brc1ccc(-c2nc(N/N=C/c3cccnc3)c3ccccc3n2)cc1,78*,-7,15,8,3,31*,49*,7,4
O=C(Cc1ccc(F)cc1)Nc1ccc(S(=O)(=O)N2CCCC2)cc1,6,-3,10,/,-1,/,/,/,/
c1ccc2c(c1)NC(c1ccncc1)n1c-2nc2ccccc21 (centres undefined),5,0,18,-2,0,/,/,/,/
CCN=C(Nc1cccc(F)c1)SC1CC(=O)N(c2ccc(OC)cc2)C1=O (centres undefined),72*,0,15,-16,1,34*,55*,7,6
CC(=O)Nc1cccc(-c2ccnc3c2CC(C(=O)NCc2cccs2)O3)c1 (centres undefined),-5,/,3,/,1,/,/,/,/
CCC(C)Sc1cccc(-c2nc3ccccn3c2NCc2ccccc2)c1 (centres undefined),84*,0,13,/,2,42*,70*,11,14
O=C(NCc1ccccc1)[C@@H]1CCCN1C(=O)[C@H]1CCCN1C(=O)c1ccc(Cl)cc1,-29,/,0,/,/,/,/,/,/
COC(=O)[C@@]1(Cc2ccc(F)cc2)[C@H]2c3cc(C(=O)N(C)C)n(Cc4ccc(OC)c(OC)c4)c3C[C@H]2CN1C(=O)c1ccccc1,15,/,24,10,/,/,/,/,/
Cc1ccccc1OCC(=O)NNC(=O)C1CCN(c2ncnc3sc(C)c(C)c23)CC1,70*,0,24,/,-1,39*,57*,13*,30
O=C(COC(=O)c1cccc(N2C(=O)C3CC=CCC3C2=O)c1)c1ccccc1 (centres undefined),55*,-2,13,6,3,19,39,10,7
C#CCN(C[C@H]1[C@H](OC(=O)NCc2ccc(OC)c(OC)c2)[C@H](OC(=O)NCc2ccc(OC)c(OC)c2)C[C@@H](C(=O)OC)[C@H]1C(=O)OC)S(=O)(=O)c1ccc(C)cc1,58*,1,11,/,3,27*,40,6,5

# Screens deposited in PubChem BioAssay by several laboratories.
